Measured values reported in ChEMBL document CHEMBL5252534, “Discovery of a Noncovalent, Mutant-Selective Epidermal Growth Factor Receptor Inhibitor” (J Med Chem, 2016).
In brackets after ≈: the same amount, converted by molar mass. Activity calls are given as the source filed them. The rule behind the calls is not given here.

Key:
[1] = Clearance in dog plasma at 1 mg/kg,iv; type: ADME, organism-based, Canis lupus familiaris
Summary of the method: (§1)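 Single intravenous dose as a solution in 10/35/55 ethanol/PEG/water (mouse 5 mg kg−1; dog 1 mg kg−1); plasma clearance and steady-state volume of distribution derived from the plasma profile.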

[2] = Oral bioavailability in mouse at 25 mg/kg; type: ADME, organism-based; settings: in vivo
Summary of the method: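 Mouse dosed orally at 25 mg kg−1 as a solution in corn oil; bioavailability compared against the iv arm (5 mg kg−1 in ethanol/PEG/water).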

[3] = tested on: Epidermal growth factor receptor (Homo sapiens), P00533 [L858R,T790M]; test: In vivo inhibition of EGFR L858R/T790M double mutant in SCID mouse xenografted with human NCI-H1975 cells assessed as reduction in ERK1/2 phosphorylation at 50 mg/kg, po and measured after 8 hrs by MSD assay; type: functional, organism-based
Summary of the method: (§2)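 H1975 tumor-bearing mice given a single oral dose of 50 or 100 mg/kg; tumors collected at set times; phospho-EGFR, ERK and AKT measured by MSD immunoassay; four animals per group, individual animals plotted.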

[4] = molecular target: Epidermal growth factor receptor (Homo sapiens, UniProt P00533, 746-750DEL/T790M); type: cell-based, PC-9/ER1
[5] = Oral bioavailability in dog at 2 mg/kg; type: ADME, organism-based, Canis lupus familiaris; settings: in vivo
Summary of the method: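 Dog dosed orally at 2 mg kg−1 as a suspension in MCT; bioavailability compared against iv dosing at 1 mg kg−1 in ethanol/PEG/water.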

[6] = Apparent permeability across apical to basolateral side in dog MDCK cells; type: ADME, cell-based, Canis lupus familiaris
[7] = tested on: Epidermal growth factor receptor (Homo sapiens), P00533 [L858R,T790M]; test: In vivo inhibition of EGFR L858R/T790M double mutant in SCID mouse xenografted with human NCI-H1975 cells assessed as reduction in EGFR L858R/T790M double mutant phosphorylation at Y1068 residue at 100 mg/kg, po and measured after 16 hrs by MSD assay; type: functional, organism-based; summary of the method: as §2
[8] = tested on: Plasma; test: Time during which free plasma concentration exceeds IC50 for inhibition of human EGFR T790M/L858R double mutant autophosphorylation in human NCI-H1975 cells xenografted in SCID mouse at 50 mg/kg, po
[9] = tested on: Epidermal growth factor receptor (Homo sapiens), P00533 [L858R,T790M]; test: In vivo inhibition of EGFR L858R/T790M double mutant in SCID mouse xenografted with human NCI-H1975 cells assessed as reduction in AKT phosphorylation at S473 residue at 50 mg/kg, po and measured after 8 hrs by MSD assay; type: functional, organism-based; summary of the method: as §2
[10] = tested on: PC-9; test: Antiproliferative activity against human PC-9 cells harboring harboring EGFR del (746 to 750) mutant assessed as reduction in cell viability; type: functional, cell-based
[11] = tested on: Epidermal growth factor receptor (Homo sapiens), P00533 [L858R,T790M]; test: In vivo inhibition of EGFR L858R/T790M double mutant in SCID mouse xenografted with human NCI-H1975 cells assessed as reduction in ERK1/2 phosphorylation at 100 mg/kg, po and measured after 16 hrs by MSD assay; type: functional, organism-based; summary of the method: as §2
[12] = Aqueous kinetic solubility of compound in PBS buffer at pH 7.4 at 100 uM incubated for 24 hrs by LC/CLND analysis; type: physicochemical; settings: read-out: Kinetic_solubility
Summary of the method: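 Kinetic aqueous solubility measured at pH 7.4.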

[13] = Volume of distribution at steady state in dog at 1 mg/kg,iv; type: ADME, organism-based, Canis lupus familiaris; settings: in vivo, read-out: Vdss; summary of the method: as §1
[14] = Volume of distribution at steady state in mouse at 5 mg/kg,iv; type: ADME, organism-based; settings: in vivo, read-out: Vdss; summary of the method: as §1
[15] = tested on: Epidermal growth factor receptor (Homo sapiens), P00533 [L858R,T790M]; test: In vivo inhibition of EGFR L858R/T790M double mutant in SCID mouse xenografted with human NCI-H1975 cells assessed as reduction in AKT phosphorylation at S473 residue at 100 mg/kg, po and measured after 16 hrs by MSD assay; type: functional, organism-based; summary of the method: as §2
[16] = molecular target: Epidermal growth factor receptor (Homo sapiens, UniProt P00533, L858R/T790M); type: cell-based, NCI-H1975
[17] = tested on: Plasma; test: Time during which free plasma concentration exceeds IC50 for inhibition of human EGFR T790M/L858R double mutant autophosphorylation in human NCI-H1975 cells xenografted in SCID mouse at 100 mg/kg, po
[18] = Fraction unbound in SCID mouse plasma at 50 to 100 mg/kg,po and measured upto 16 hrs by LC-MS assay; type: ADME, organism-based; settings: in vivo, dose 50-100 mg/kg
[19] = Clearance in human hepatocyte; type: ADME, cell-based; settings: hepatocytes
Summary of the method: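 Cryopreserved human hepatocytes used; intrinsic clearance converted to predicted hepatic clearance as (Q × Clint)/(Q + Clint) using liver blood flow Q.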

[20] = Clearance in human liver microsomes; type: ADME, Microsome
Summary of the method: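 Incubation with human liver microsomes; intrinsic clearance scaled to predicted hepatic clearance as Clhep = (Q × Clint)/(Q + Clint), where Q is liver blood flow.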

[21] = molecular target: Epidermal growth factor receptor (Homo sapiens, UniProt P00533, 746-750DEL); type: cell-based, PC-9
[22] = Clearance in mouse plasma at 5 mg/kg,iv; type: ADME, organism-based; summary of the method: as §1
[23] = tested on: Epidermal growth factor receptor (Homo sapiens), P00533 [L858R,T790M]; test: In vivo inhibition of EGFR L858R/T790M double mutant in SCID mouse xenografted with human NCI-H1975 cells assessed as reduction in EGFR L858R/T790M double mutant phosphorylation at Y1068 residue at 50 mg/kg, po and measured after 8 hrs by MSD assay; type: functional, organism-based; summary of the method: as §2
[24] = tested on: NCI-H1975; test: Antiproliferative activity against human NCI-H1975 cells harboring harboring EGFR L858R/T790M double mutant assessed as reduction in cell viability; type: functional, cell-based
[25] = molecular target: Epidermal growth factor receptor (Homo sapiens, UniProt P00533); test: Inhibition of EGFR autophosphorylation in human NCI-H292 cells harboring harboring wild type EGFR preincubated for 60 mins followed by EGF stimulation and measured after 8 mins by SULFO-TAG based electrochemiluminescent assay; type: cell-based
Sequence of Epidermal growth factor receptor (Homo sapiens, UniProt P00533) (P00533 25-1210 limits assumed, stated change not applied): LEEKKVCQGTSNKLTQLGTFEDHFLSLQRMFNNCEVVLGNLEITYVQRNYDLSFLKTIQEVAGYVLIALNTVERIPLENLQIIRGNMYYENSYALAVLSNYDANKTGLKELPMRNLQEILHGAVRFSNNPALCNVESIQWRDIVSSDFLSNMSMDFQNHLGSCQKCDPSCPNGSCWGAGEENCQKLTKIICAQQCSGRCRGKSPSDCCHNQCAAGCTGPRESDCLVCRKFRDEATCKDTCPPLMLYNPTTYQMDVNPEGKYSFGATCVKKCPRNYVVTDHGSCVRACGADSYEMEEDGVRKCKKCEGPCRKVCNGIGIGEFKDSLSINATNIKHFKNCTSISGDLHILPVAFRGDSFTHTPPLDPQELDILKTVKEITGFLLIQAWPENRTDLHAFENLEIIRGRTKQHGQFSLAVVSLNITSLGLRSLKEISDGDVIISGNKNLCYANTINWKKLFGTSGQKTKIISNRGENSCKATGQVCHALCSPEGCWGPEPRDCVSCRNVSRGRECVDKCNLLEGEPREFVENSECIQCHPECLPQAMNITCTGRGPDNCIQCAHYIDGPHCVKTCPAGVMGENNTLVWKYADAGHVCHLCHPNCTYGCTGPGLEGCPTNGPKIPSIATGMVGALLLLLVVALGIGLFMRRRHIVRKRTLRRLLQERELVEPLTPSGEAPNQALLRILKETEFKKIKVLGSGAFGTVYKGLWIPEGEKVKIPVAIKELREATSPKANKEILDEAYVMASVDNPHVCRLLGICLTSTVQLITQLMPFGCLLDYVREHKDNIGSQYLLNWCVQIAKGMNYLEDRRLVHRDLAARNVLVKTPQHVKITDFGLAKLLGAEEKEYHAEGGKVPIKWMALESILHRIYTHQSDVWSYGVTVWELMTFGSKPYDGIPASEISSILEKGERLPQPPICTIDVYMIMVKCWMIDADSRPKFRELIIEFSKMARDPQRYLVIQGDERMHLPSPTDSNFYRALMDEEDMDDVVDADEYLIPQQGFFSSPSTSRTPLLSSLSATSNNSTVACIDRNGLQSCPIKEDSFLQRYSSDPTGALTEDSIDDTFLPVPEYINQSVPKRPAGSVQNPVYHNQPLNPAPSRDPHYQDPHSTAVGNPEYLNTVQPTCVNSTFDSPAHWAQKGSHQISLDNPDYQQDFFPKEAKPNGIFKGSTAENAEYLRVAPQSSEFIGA

Sequence of Epidermal growth factor receptor (Homo sapiens), P00533 [L858R,T790M] (P00533 whole entry T790M/L858R, looked up): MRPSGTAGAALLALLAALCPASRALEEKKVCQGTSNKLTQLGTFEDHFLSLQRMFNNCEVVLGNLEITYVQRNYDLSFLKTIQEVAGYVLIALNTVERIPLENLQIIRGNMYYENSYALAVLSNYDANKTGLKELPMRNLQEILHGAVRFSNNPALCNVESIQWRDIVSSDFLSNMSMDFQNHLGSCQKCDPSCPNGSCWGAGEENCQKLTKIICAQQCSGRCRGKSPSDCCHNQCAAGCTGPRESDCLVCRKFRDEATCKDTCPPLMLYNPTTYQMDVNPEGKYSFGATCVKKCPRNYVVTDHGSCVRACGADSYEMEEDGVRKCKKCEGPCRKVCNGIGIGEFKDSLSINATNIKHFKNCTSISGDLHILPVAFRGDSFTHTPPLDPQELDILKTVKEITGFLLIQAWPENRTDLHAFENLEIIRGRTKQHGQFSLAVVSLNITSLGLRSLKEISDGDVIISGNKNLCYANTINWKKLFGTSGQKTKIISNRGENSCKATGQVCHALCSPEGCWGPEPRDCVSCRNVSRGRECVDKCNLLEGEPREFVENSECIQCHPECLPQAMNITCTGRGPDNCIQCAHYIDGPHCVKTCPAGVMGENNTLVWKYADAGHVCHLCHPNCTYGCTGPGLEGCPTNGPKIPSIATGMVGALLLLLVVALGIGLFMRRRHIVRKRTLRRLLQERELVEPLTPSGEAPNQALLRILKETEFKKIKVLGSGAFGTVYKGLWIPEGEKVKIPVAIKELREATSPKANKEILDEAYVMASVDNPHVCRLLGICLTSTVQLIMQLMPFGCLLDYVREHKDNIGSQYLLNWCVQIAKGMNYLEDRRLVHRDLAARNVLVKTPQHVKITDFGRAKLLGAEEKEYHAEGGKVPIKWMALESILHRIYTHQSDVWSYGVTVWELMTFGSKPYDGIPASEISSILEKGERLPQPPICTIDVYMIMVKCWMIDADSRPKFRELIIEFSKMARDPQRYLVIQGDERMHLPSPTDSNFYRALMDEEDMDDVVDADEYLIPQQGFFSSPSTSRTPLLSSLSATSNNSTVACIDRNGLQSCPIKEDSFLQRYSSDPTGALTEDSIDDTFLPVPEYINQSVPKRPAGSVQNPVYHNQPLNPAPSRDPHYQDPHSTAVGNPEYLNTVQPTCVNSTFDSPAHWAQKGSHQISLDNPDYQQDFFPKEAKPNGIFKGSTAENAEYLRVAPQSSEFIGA
Sequence of Epidermal growth factor receptor (Homo sapiens, UniProt P00533, 746-750DEL) (P00533 whole entry, looked up, stated change not applied): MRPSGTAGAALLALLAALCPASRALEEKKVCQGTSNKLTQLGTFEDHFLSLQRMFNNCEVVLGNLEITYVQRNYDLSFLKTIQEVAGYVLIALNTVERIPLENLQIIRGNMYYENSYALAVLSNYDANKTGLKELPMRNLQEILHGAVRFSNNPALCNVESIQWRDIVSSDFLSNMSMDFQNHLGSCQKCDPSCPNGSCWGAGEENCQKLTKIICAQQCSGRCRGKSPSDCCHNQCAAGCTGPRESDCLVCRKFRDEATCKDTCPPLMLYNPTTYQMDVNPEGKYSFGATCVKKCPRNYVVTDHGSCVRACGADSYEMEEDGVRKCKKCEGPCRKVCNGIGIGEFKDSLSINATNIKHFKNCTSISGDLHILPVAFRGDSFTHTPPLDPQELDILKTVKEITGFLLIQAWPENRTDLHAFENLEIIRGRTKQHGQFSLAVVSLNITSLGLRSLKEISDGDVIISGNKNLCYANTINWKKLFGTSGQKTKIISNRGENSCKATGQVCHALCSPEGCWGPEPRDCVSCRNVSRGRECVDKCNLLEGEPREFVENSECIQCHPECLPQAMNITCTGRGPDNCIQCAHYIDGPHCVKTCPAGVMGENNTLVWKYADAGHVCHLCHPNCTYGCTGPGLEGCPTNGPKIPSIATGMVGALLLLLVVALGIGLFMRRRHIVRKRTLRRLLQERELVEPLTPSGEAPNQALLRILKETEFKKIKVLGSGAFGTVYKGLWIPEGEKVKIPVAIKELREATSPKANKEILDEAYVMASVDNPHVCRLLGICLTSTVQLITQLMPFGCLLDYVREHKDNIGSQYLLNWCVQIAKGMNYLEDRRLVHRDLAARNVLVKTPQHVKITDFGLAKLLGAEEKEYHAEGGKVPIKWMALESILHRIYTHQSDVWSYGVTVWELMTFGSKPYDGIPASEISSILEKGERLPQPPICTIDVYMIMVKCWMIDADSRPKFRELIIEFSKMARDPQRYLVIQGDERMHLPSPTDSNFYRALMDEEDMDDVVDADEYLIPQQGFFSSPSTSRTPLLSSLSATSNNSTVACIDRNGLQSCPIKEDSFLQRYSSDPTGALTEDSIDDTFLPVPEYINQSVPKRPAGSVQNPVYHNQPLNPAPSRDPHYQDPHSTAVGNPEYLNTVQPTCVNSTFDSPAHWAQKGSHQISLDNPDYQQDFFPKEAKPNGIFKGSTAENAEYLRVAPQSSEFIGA
Sequence of Epidermal growth factor receptor (Homo sapiens, UniProt P00533, 746-750DEL/T790M) (P00533 whole entry, looked up, stated change not applied): as above

## CC[C@H](C)n1nc(N2CC(C(C)(C)O)C2)c2cnc(Nc3ccnc(-c4cnn(S(=O)(=O)C5CC5)c4)n3)cc21
[1]
  clearance: 13 mL/min/kg
[2]
  bioavailability: 19%
[3]
  inhibition: Active
[4]
  IC50: 8 nM
[5]
  bioavailability: 30%
[6]
  Papp A→B: 8.9 ×10⁻⁶ cm/s
[7]
  inhibition: Active
[8]
  T>IC50: 8 h
[9]
  inhibition: Active
[10]
  IC50: 151 nM
[11]
  inhibition: Active
[12]
  solubility kinetic at 24 h, 100 µM: 2 µM (≈ 1.1 µg/mL)
[13]
  Vd: 6.9 L/kg
[14]
  Vd: 3.4 L/kg
[15]
  inhibition: Active
[16]
  IC50: 27 nM
[17]
  T>IC50: 16 h
[18]
  Fu: 0.009
[19]
  CLhep predicted: 2.7 mL/min/kg
[20]
  CLhep predicted: 3.8 mL/min/kg
[21]
  IC50: 33 nM
[22]
  clearance: 104 mL/min/kg
[23]
  inhibition: Active
[24]
  IC50: 361 nM
[25]
  IC50: 218 nM
